Experimental data: ChEMBL document CHEMBL1126768, “A mechanism-based inactivation study of neutral endopeptidase 24.11” (J Med Chem, 1993)

Legend:
[1] = target: Neprilysin (Homo sapiens) (UniProt P08473); assay: Inactivation constant for Neutral endopeptidase (NEP)
How it was run: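 Recombinant human NEP from CHO cells (>99% pure), 0.5 μM in 50 mM HEPES pH 7.4 with 10% p-dioxane, incubated at 25 °C with inactivator at 0.5–7.5 μM final. Aliquots diluted 1:100 into DAGNPG assay solution (50 mM Tris pH 7.4, 37 °C), fluorescence read at ex 342/em 562 nm. Pseudo-first-order kobs plotted double-reciprocally against inactivator concentration to give kinact and Km.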

[2] = target: T1, Angiotensin-converting enzyme (Rattus norvegicus) (UniProt P47820); assay: Inactivation constant for angiotensin converting enzyme (ACE)
T1 sequence (whole entry): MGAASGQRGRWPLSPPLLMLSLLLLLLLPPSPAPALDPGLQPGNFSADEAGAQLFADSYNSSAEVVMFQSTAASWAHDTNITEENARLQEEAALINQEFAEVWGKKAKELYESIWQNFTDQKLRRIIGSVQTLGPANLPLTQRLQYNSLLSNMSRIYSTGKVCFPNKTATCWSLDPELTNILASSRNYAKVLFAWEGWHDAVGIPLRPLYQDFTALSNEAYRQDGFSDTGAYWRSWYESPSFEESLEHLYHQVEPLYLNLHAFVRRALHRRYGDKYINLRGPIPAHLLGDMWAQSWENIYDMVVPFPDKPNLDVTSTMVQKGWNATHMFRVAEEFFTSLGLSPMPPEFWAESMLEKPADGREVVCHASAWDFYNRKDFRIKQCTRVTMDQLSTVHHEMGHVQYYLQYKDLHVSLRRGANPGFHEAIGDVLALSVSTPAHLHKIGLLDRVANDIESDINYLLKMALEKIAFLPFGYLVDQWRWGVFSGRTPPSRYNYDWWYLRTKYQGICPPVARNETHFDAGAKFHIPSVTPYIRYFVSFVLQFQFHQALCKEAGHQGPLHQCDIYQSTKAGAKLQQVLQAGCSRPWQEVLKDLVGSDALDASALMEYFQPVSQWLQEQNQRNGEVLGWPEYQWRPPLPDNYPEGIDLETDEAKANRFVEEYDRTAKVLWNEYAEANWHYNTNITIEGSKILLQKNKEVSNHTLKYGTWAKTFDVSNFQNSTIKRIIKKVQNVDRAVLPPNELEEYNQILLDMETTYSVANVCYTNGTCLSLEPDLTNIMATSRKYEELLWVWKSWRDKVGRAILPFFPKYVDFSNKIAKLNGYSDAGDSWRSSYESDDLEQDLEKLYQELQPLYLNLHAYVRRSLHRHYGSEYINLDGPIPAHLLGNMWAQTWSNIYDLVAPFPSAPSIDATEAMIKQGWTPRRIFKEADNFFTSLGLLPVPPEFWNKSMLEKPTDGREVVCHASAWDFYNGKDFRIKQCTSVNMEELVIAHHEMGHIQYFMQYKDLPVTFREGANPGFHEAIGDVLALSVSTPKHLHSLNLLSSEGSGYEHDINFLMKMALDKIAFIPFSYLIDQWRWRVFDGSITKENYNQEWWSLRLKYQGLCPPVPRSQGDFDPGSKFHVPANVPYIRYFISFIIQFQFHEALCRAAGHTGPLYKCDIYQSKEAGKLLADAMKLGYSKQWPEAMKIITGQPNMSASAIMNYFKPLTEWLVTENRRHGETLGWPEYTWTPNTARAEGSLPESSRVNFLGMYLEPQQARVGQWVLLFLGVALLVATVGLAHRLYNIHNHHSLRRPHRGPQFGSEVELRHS

[3] = Partition ratio expressed as ratio of catalytic constant to that of inactivation constant for (NEP)
How it was run: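 Partition ratio was found by titration. NEP at 0.5 μM in 50 mM HEPES pH 7.4 was mixed with inactivator at inactivator/NEP molar ratios from 1 up to 2600 or 6000, then stirred gently at 4 °C for 16 h. Aliquots were diluted 1:100 into DAGNPG assay solution and residual activity was measured fluorometrically. Controls lacked inactivator.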

[4] = target: Angiotensin-converting enzyme (Homo sapiens) (UniProt P12821); assay: Partition ratio expressed as ratio of catalytic constant to that of inactivation constant for angiotensin converting enzyme (ACE)
[5] = target: Neprilysin (Homo sapiens) (UniProt P08473)

Chain of Neprilysin (Homo sapiens) (P08473 whole entry): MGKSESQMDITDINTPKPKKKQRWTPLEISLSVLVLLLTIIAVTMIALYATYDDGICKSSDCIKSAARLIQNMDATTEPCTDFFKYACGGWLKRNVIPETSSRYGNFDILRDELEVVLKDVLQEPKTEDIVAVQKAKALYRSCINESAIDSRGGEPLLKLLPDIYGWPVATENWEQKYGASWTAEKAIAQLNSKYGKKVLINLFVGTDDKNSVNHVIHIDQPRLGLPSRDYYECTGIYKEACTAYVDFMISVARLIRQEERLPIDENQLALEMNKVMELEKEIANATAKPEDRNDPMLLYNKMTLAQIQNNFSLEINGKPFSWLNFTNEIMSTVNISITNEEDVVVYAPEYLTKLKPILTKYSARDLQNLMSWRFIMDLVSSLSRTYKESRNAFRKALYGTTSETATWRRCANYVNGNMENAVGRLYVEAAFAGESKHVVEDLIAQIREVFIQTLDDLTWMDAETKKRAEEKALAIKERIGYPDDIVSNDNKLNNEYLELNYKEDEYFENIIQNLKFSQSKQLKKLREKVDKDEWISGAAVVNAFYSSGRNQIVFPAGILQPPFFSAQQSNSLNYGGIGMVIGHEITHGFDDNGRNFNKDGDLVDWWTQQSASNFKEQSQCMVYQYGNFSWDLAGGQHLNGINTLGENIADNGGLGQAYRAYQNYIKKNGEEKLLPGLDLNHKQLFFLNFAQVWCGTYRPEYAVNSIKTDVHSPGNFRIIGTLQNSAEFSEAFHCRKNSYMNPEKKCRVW
Chain of Angiotensin-converting enzyme (Homo sapiens) (P12821 whole entry): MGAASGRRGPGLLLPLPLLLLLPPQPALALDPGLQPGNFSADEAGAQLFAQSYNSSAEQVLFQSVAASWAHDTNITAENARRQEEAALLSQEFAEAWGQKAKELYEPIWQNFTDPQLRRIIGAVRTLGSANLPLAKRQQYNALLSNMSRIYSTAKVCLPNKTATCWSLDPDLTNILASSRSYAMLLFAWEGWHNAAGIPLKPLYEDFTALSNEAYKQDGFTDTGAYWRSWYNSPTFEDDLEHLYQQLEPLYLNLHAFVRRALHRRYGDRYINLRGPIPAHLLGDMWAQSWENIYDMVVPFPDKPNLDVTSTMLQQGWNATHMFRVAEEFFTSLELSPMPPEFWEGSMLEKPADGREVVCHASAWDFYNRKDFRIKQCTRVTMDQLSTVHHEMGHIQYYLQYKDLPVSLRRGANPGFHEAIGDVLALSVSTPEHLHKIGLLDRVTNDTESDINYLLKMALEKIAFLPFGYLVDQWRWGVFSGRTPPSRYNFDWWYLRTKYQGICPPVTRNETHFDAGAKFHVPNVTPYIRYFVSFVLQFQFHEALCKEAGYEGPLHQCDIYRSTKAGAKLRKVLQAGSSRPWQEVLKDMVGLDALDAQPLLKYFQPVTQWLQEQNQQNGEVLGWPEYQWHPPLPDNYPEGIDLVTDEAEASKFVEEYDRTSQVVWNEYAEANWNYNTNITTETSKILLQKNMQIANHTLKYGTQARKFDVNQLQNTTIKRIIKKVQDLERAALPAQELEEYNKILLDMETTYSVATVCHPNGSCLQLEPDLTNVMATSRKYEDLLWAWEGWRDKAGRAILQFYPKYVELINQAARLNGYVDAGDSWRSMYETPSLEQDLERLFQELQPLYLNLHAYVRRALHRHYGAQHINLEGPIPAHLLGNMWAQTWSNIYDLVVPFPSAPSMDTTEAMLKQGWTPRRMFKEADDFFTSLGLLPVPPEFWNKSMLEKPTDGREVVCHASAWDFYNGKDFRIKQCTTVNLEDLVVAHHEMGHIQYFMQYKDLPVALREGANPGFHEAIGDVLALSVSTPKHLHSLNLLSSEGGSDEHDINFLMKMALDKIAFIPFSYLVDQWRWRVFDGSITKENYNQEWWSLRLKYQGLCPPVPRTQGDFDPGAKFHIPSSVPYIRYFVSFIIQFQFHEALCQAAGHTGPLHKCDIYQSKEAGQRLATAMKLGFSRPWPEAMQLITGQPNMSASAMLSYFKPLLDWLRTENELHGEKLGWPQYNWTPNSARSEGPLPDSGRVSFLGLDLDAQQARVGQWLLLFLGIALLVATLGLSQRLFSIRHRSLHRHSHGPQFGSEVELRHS

kinact [1] | kinact [2] | K cat/Kinact [3] | K cat/Kinact [4] | kinact [5] | Compound
0.022 min⁻¹ | 0.08 min⁻¹ | 4700 | 8300 | – | N#CCC(=O)NC(Cc1ccccc1)C(=O)NC(Cc1ccccc1)C(=O)O (stereo unspecified)
– | – | 1340 | – | 0.071 min⁻¹ | N#CCC(=O)CC(Cc1ccccc1)C(=O)NC(Cc1ccccc1)C(=O)O (stereo unspecified)
